Screening results: PubChem, several laboratories
The full list was thinned out, with hits kept by preference.
UCH37 DUB inh = human UCH37 deubiquitinating enzyme inhibition; purified proteasome/UCH37, Ub-AMC cleavage fluorescence; inhibition, % (test concentration not listed); 330,000 compounds, 0.33% hits;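 active = mean inhibition over replicate wells above about 20%, limit read from the data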;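 also: 0% = compound-free wells with enzyme and 100% = wells lacking proteasome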
Target sequence (Q9Y5K5 whole entry, looked up): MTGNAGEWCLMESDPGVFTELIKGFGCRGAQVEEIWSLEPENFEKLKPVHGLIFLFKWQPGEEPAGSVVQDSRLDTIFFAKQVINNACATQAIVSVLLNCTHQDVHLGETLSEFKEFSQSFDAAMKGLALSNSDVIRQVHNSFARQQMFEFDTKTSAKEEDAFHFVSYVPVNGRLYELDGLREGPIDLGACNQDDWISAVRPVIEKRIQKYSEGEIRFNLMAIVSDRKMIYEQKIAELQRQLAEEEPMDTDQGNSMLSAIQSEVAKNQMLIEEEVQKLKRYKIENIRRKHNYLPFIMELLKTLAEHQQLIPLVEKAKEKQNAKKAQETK
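Assay system: Proteasome-bound UCH37. Buffer or medium: pH 7.4 Tris-HCl (50 mM) with ovalbumin, ATP-MgCl2, DTT. Incubation: 30 min preincubation with enzyme, 25 min cleavage at room temperature. Measured by: fluorescence, ex 355 nm, em 460 nm. Read-out basis: percent inhibition. Control set: wells without proteasome as full block, compound-free enzyme plus substrate as uninhibited.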
XBP1 UPR activ = activators of adaptive arm of unfolded protein response (XBP1) | CHO-XBP1 luciferase reporter, IRE1-XBP1 UPR activation, luminescence; percent of tunicamycin response, DMSO as zero | activation, % at 20 µM | 330,000 compounds, 0.33% hits | AID 463104;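 active = versus positive control, 20 µM dose yields 30% or more activation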;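 also: 100% = tunicamycin at 10 µg/mL and 0% = DMSO only wells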
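Assay system: CHO-XBP1 luciferase reporter cells; Schedule: 6 h treatment, 37 °C; Detection: glow luminescence from Steady-Glo reagent; Benchmarks: high control tunicamycin 10 µg/mL final, low control DMSO vehicle only.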
UPR CHOP act = activators of apoptotic arm of unfolded protein response (CHOP) | CHO-CHOP luciferase reporter, UPR activation, luminescence; percent of tunicamycin response over DMSO baseline | activation, % at 10 µM | 330,000 compounds, 0.34% hits;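 active = at 10 µM dose, activation of 40% or more, normalized to positive control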;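 also: 100% = tunicamycin at 10 µg/mL and 0% = DMSO alone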
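Dosing – one dose, 10 µM in 0.5% DMSO · System – CHO-CHOP cells, stable luciferase reporter of PERK-eIF2a-CHOP signalling · Input – 500 cells/well · Control set – tunicamycin 10 µg/mL final as positive, DMSO-only wells as negative · Timing – 6 h compound treatment, 37 °C · Measure – % activation vs tunicamycin · Technique – luminescence read with Steady-Glo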
CTSL1 counter = blocks F. hepatica cathepsin L1 in PFM18AAP counter-screen; recombinant F. hepatica cathepsin L1, Z-Leu-Arg-MCA fluorescence; inhibition, % at 5.96 µM; 300,000 compounds, 0.49% hits; AID 1906;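 active = inhibition above the mean of all tested compounds plus 3 SD, set per screening campaign, cut at about 17% in these data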;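 also: 0% = plate median of test compound wells and 100% = 1 µM Z-Phe-Ala-diazomethylketone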
CHOP inh = blocks CHOP induction under ER stress | CHO-K1 CHOP-promoter luciferase, tunicamycin-induced, 15-18 h | inhibition, % at 10 µM | 220,000 compounds, 3.8% hits;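 active = compounds that reduced the stress-induced luciferase reporter signal by more than about 70% of percent inhibition, limit read from the data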;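 also: 0% = tunicamycin plus vehicle and 100% = wells without tunicamycin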
UPR CHOP confirm = confirmation of apoptotic unfolded protein response (CHOP) activators; shares compounds with UPR CHOP act; CHO-CHOP cells, CHOP-luciferase reporter luminescence; percent of tunicamycin response, DMSO as zero; activation, % at 10 µM; 1,000 compounds, 64% hits; AID 463112; in the data active = activation above about 33%;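 also: 0% = DMSO wells and 100% = tunicamycin 10 µg/mL wells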
Active calls of the source: *.

Screening Oc1ccc(CN2CCN(Cc3ccccc3)CC2)c2cccnc12 returned UCH37 DUB inh 3, XBP1 UPR activ 27, UPR CHOP act 71*, CTSL1 counter -1, CHOP inh -10 and UPR CHOP confirm 94*.
For O=C(N/N=C/c1ccccn1)c1cc(-c2ccccc2)nc2ccccc12 the results were XBP1 UPR activ -4, UPR CHOP act 133*, CTSL1 counter 0, CHOP inh 3 and UPR CHOP confirm 131*.
For C/C(=N\NC(=O)c1ccccn1)c1ccc(Cl)cc1 the results were XBP1 UPR activ -3, UPR CHOP act 0, CTSL1 counter 0 and CHOP inh -16.
For O=C(N/N=C/c1ccccn1)c1ccc(Cl)c(Cl)c1 the results were XBP1 UPR activ 1, UPR CHOP act 208*, CTSL1 counter 9 and UPR CHOP confirm 233*.
`CC(=NNC(=S)Nc1ccccc1)C1Cc2ccccc2C(=O)O1` (stereo unspecified) gave UCH37 DUB inh 4.
CCOc1ccc(C=NN2C(=O)C(CC(=O)Nc3ccc(F)cc3F)SC2=NC)cc1OC (stereo unspecified) was read as UCH37 DUB inh 4.
`N#CC1(C#N)COC23CCCCC2C1(C#N)C(=N)O3` (stereo unspecified) gave UCH37 DUB inh -21, XBP1 UPR activ -4, UPR CHOP act 65*, CTSL1 counter 2, CHOP inh -197 and UPR CHOP confirm 55*.
Screening CCCCCc1nc2c(=O)n(C)c3ccccc3c2o1 returned UCH37 DUB inh 5, XBP1 UPR activ 3, UPR CHOP act 5, CTSL1 counter 3 and CHOP inh 16.
`CN1CCN(Cc2cc(COCc3ccccc3)c3cccnc3c2O)CC1` gave XBP1 UPR activ 26, UPR CHOP act 131*, CTSL1 counter 2 and UPR CHOP confirm 54*.
Screening CC(C)c1ccc(/C=C(\c2nc3ccccc3[nH]2)S(=O)(=O)c2ccccc2)cc1 returned UCH37 DUB inh 4, XBP1 UPR activ 17, UPR CHOP act 69*, CTSL1 counter 0, CHOP inh 33 and UPR CHOP confirm 106*.
Cc1ccc(S(=O)(=O)Nc2cccc3ncccc23)s1 was read as UCH37 DUB inh 2, XBP1 UPR activ -6, UPR CHOP act 219*, CTSL1 counter 0 and UPR CHOP confirm 10.
For COc1cc(OC)c(NC2=CC(=O)C(=O)c3ccccc32)cc1Cl the results were XBP1 UPR activ 20, UPR CHOP act 53*, CTSL1 counter 23* and UPR CHOP confirm 18.
`NC(=O)c1cccc(NC(=O)CCCCC(=O)Nc2cccc(C(N)=O)c2)c1` gave UCH37 DUB inh 5, XBP1 UPR activ 0, UPR CHOP act 41*, CTSL1 counter 0 and UPR CHOP confirm 1.
For O=C1c2cc(F)ccc2-n2c1nc1ccccc1c2=O the results were XBP1 UPR activ 12, UPR CHOP act 77*, CTSL1 counter 17* and UPR CHOP confirm 30.
For COc1ccc(C=NNC(=O)CN(c2ccc(OC)cc2)S(=O)(=O)c2ccccc2)cc1 the results were UCH37 DUB inh 4.
C=CCc1ccc(OCCOc2cccc(C=Nn3cnnc3)c2)c(OC)c1 was read as UCH37 DUB inh 6.
`O=[N+]([O-])c1cc(S(=O)(=O)Nc2cccc(Cl)c2)ccc1NN=Cc1ccc(N2CCOCC2)cc1` gave UCH37 DUB inh 12.
`C=C(C)c1cccc(C(C)(C)NC(=O)NC2CCN(Cc3ccccc3)CC2)c1` gave UCH37 DUB inh 3, XBP1 UPR activ -4, UPR CHOP act -1 and CTSL1 counter -3.
For CCOC(=O)c1cnc(-n2nc(C)cc2C)nc1NCc1ccccc1 the results were UCH37 DUB inh 5, XBP1 UPR activ 19, UPR CHOP act 74*, CTSL1 counter 1, CHOP inh -80 and UPR CHOP confirm 25.
COc1ccc(C(=O)Nc2cccc(C(C)=NNC(=O)c3ccc([N+](=O)[O-])c(C)c3)c2)cc1OC was read as UCH37 DUB inh 6.
Screening CC1=CC(C)(C)Nc2ccc(OC(=O)CN3C(=O)CCC3=O)cc21 returned UCH37 DUB inh -89, XBP1 UPR activ -4, UPR CHOP act 87*, CTSL1 counter 0, CHOP inh -261 and UPR CHOP confirm 92*.
For O=C(NN=Cc1ccco1)C1CC1(c1ccccc1)c1ccccc1 (stereo unspecified) the results were UCH37 DUB inh 3.
For CC(C)(C)c1ccc(Oc2ccc(NC(=O)c3ccco3)cn2)cc1 the results were UCH37 DUB inh 2, XBP1 UPR activ 11, UPR CHOP act 43*, CTSL1 counter 0, CHOP inh 15 and UPR CHOP confirm -2.
COc1cccc(C=NNC(=O)CNC(=O)C(c2ccccc2)c2ccccc2)c1O was read as UCH37 DUB inh 2.
`CCOc1cc(/C=C2\CN(CC)C/C(=C\c3ccc(O)c(OCC)c3)C2=O)ccc1O` gave UCH37 DUB inh -2, XBP1 UPR activ -5, UPR CHOP act 78*, CTSL1 counter 3 and UPR CHOP confirm 86*.
For Cc1ccc(-c2nn(-c3ccccc3)cc2C2CC(c3ccccc3)=NN2C(=O)CCC(=O)O)cc1 (stereo unspecified) the results were UCH37 DUB inh 3, XBP1 UPR activ -3, UPR CHOP act 0, CTSL1 counter 6 and CHOP inh 24.
N#CC1=C(N)OC2=C(CC/C2=C\c2ccccc2)C1c1ccccc1 (stereo unspecified) was read as UCH37 DUB inh 1, XBP1 UPR activ 3, UPR CHOP act 104*, CTSL1 counter 2, CHOP inh 58 and UPR CHOP confirm 180*.
`Cc1cccc(C(=O)OCc2cc(=O)oc3c(C)c(C)ccc23)c1O` gave UCH37 DUB inh -5, XBP1 UPR activ 34*, UPR CHOP act 43*, CTSL1 counter 11 and UPR CHOP confirm 4.
`Cc1nc([N+](=O)[O-])c(Br)n1CC(=O)c1ccc(Br)cc1` gave UCH37 DUB inh 4, XBP1 UPR activ -3, UPR CHOP act 75*, CTSL1 counter 0, CHOP inh -31 and UPR CHOP confirm 43*.
`CC(C)(C)OC(=O)N[C@@H](COCc1ccccc1)C(=O)N[C@@H](CO)[C@H](O)[C@@H]1C[C@@H]1C(=O)N1CCCC1` gave UCH37 DUB inh 3, XBP1 UPR activ 3, UPR CHOP act 1 and CTSL1 counter 6.
Screening CON=CCC(=O)Nc1ccc(F)cc1F returned UCH37 DUB inh 2.
For CCOc1ccc(/C=C\C(C)=NO)cc1 the results were UCH37 DUB inh 4.
Screening CCOc1cc(/C=N\NC(=O)c2ccc(NC(=O)CC)cc2)ccc1OC(=O)c1ccccc1 returned XBP1 UPR activ 26, UPR CHOP act 57*, CTSL1 counter -1, CHOP inh 75* and UPR CHOP confirm 4.
